Screens (PubChem)
Arrestin-AP2 inh: inhibitors of human beta-arrestin and AP2 interaction | FITC-arrestin peptide / GST-AP2 beads, flow cytometry; AP2 beta2 appendage carries R879A mutation | inhibition, % at 10 µM | actives 0.31% (n = 340,000) | AID 504490;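 active means inhibition above a set limit, near 3 SD of compounds lacking own fluorescence, cut at about 54% in these data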
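test system = AP2 appendage R879A on GSH beads | buffer or medium = PBS plus Tween 20 (0.05%) and BSA (0.1%) | incubation = 12 min plus 1 h, RT | detection = bead flow cytometry, FITC channel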
PLC-gamma1 inh: blocks human PLC-gamma1 enzyme activity | P19174 | purified PLC-gamma1, fluorogenic substrate, fluorescence | inhibition, % at 12.2 µM | actives 0.84% (n = 370,000)
NTR1 agonist: activates human neurotensin receptor 1. P30989. NTR1-U2OS beta-arrestin-GFP spot imaging, agonist mode. activation, % at 20 µM. actives 0.17% (n = 330,000). AID 493036;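 active means activation at or above 40% of the spot to cytoplasm intensity ratio, with at least 20 cells analyzed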
PLCb3 inh: PLC-beta3 (human) inhibition, primary screen; actives 0.18% (n = 370,000); inhibition, % at 12.2 µM; AID 720704; Purified PLC-beta3, fluorogenic substrate, fluorescence; in the data active means inhibition above about 11%
PLCg1 ctr: counter-screen for PLC-beta3 inhibitors: inhibitors of human PLC-gamma1; shares compounds with PLC-gamma1 inh; purified PLC-gamma1, fluorogenic substrate, fluorescence; inhibition, % at 12.3 µM; actives 3.1% (n = 3,300)
PLCb3 confirm: human PLC-beta3 inhibition, confirmation | purified PLC-beta3, fluorogenic substrate fluorescence | actives 1% (n = 3,300) | inhibition, % at 12.3 µM | AID 743261 | shares compounds with PLC-gamma1 inh; in the data active means inhibition above about 11%
Each line names hits and unclear results; the compound was inactive in the other large screens (follow-up assays come after a bar, where shown). Shown are actives, neighbours in structure and some others; about 1.3% of the full set was active somewhere. Unless noted, no stated cut-off is given here; in the data, active means inhibition above about 9.5%; inactive means the rest.

O=C(NCc1ccccc1F)c1ccc(S(=O)(=O)NCc2ccco2)cc1	none
O=C(NCc1ccccc1)C1(C(=O)C2CC2)CC(c2ccccc2C(F)(F)F)=NO1 (stereo not drawn)	none (no result: Arrestin-AP2 inh, NTR1 agonist)
CCOc1ccc(Cl)cc1S(=O)(=O)N1CCN(c2ccc(C)c(C)c2)CC1	PLC-gamma1 inh 10 | PLCg1 ctr inactive | PLCb3 confirm inactive
Brc1cnc(OCc2ccccc2)nc1OCc1ccccc1	PLCb3 inh 12 (no result: NTR1 agonist) | PLCg1 ctr inactive | PLCb3 confirm inactive
Cc1occc1-c1nnc(SCC(=O)N2CCN(c3ncccn3)CC2)n1-c1ccccc1	none (no result: Arrestin-AP2 inh, NTR1 agonist)
NC1=[N+](Cc2ccccc2)C(Cc2ccccc2)C2C(=C3CCCCC3n3c(=O)n(-c4ccccc4)c(=O)n32)N1 (stereo not drawn)	none (no result: Arrestin-AP2 inh, NTR1 agonist)
Clc1cccc2sc(N3CCN(c4ccccc4)CC3)nc12	PLC-gamma1 inh 10.7 | PLCg1 ctr inactive | PLCb3 confirm inactive
COc1cccc(-c2noc(C(C)n3nc(C)c([N+](=O)[O-])c3C)n2)c1 (stereo not drawn)	PLC-gamma1 inh 11 | PLCg1 ctr inactive | PLCb3 confirm inactive
NC(=O)c1ccc(NC(=O)COC(=O)CCC2CCCCC2)cc1	PLC-gamma1 inh 14.0 | PLCg1 ctr inactive | PLCb3 confirm inactive
COc1ccc(Cn2nnnc2C(C(C)C)N2CCN(c3ccccc3OC)CC2)cc1 (stereo not drawn)	PLC-gamma1 inh 11 | PLCg1 ctr inactive | PLCb3 confirm inactive
O=C(N[C@H]1C[C@@H]2O[C@@H](CO)CC[C@@H]2O[C@@H]1CCc1ccc(-c2cccnc2)cc1)c1cccc(F)c1	none (no result: Arrestin-AP2 inh, NTR1 agonist)
CSc1nc(=O)n(CCC#N)nc1SC	PLCb3 inh 11.5 (no result: Arrestin-AP2 inh, NTR1 agonist) | PLCg1 ctr inactive | PLCb3 confirm inactive
CC(=O)Nc1nnc(CCS(=O)(=O)c2ccc(C)c(C)c2)s1	PLC-gamma1 inh 14 | PLCg1 ctr inactive | PLCb3 confirm inactive
CN(Cc1ccccc1)C(=O)Cn1nnc(-c2ccccc2)c1COc1ccc2ccccc2c1	PLC-gamma1 inh 11 (no result: Arrestin-AP2 inh, NTR1 agonist) | PLCg1 ctr inactive | PLCb3 confirm inactive
S=C1NCN(CC2CC2)CN1	none (no result: Arrestin-AP2 inh, NTR1 agonist)
O=C(/C=C/Nc1ccc(F)cc1F)c1ccc(Br)cc1	PLC-gamma1 inh 12 | PLCg1 ctr inactive | PLCb3 confirm inactive
Cc1occc1-c1nnc(SCC(=O)Nc2ccccc2)n1C	PLCb3 inh 15 | PLCg1 ctr inactive | PLCb3 confirm inactive
COc1ccc(OC)c(CN2C(=O)c3ccnn3CC2(C)c2nnnn2C2CCCC2)c1 (stereo not drawn)	none (no result: Arrestin-AP2 inh, NTR1 agonist)
COc1cccc(NC(=O)Cc2ccccc2)c1	none
COc1ccc(NC(=O)Cn2nnc(C(=O)NCc3ccc(C)cc3)c2N)cc1Cl	PLC-gamma1 inh 12.8 | PLCg1 ctr inactive | PLCb3 confirm inactive
CC(=O)Nc1ccc(NS(=O)(=O)c2cc(Cl)ccc2Cl)cc1	PLC-gamma1 inh 9.7 | PLCg1 ctr inactive | PLCb3 confirm inactive
CN1CCN(S(=O)(=O)c2cc([N+](=O)[O-])ccc2N2CCCCCC2)CC1	none
Cc1cccc(C(=O)Nc2nc3ncccn3c2-c2ccccc2)c1	none (no result: Arrestin-AP2 inh, NTR1 agonist)
CC1CCC(NC(=O)C(NS(=O)(=O)c2cccc3nsnc23)C(C)C)CC1 (stereo not drawn)	PLC-gamma1 inh 11 | PLCg1 ctr inactive | PLCb3 confirm inactive
Cc1ccc(-n2c(SCC(=O)c3ccc(F)cc3)nnc2-c2cnccn2)cc1	none (no result: Arrestin-AP2 inh, NTR1 agonist)
O=[N+]([O-])c1ccc(NCCCO)c(S(=O)(=O)N2CCOCC2)c1	none
Clc1cccc(CSc2ncnc3sc4c(c23)CCCC4)c1	none (no result: Arrestin-AP2 inh, NTR1 agonist)
COC(=O)c1cn(-c2ccccc2)nc1-c1ccccc1	none
O=C(Nc1ccc(F)cc1)Nc1c(-c2ccc(C(F)(F)F)cc2)nc2ncccn12	none (no result: Arrestin-AP2 inh, NTR1 agonist)
O=C(NC(=S)Nc1ccc([N+](=O)[O-])cc1)c1ccco1	PLC-gamma1 inh 13 (no result: Arrestin-AP2 inh, NTR1 agonist) | PLCg1 ctr inactive | PLCb3 confirm inactive
COc1ccc(C(C)NC(=S)NCc2ccc(F)cc2)cc1OC (stereo not drawn)	PLC-gamma1 inh 17 | PLCg1 ctr inactive | PLCb3 confirm inactive
CCN1CCCCC(NC(=O)c2ccc(F)c(F)c2)C1=O (stereo not drawn)	none (no result: Arrestin-AP2 inh, NTR1 agonist)
COc1cccc([C@H]2NC(=O)C/C=C/[C@@H](C)[C@@H](c3cccc(OC)c3)NC(=O)C/C=C/[C@H]2C)c1	none (no result: Arrestin-AP2 inh, NTR1 agonist)
CCC(OC(=O)C(NC(=O)c1ccccc1)c1ccccc1)C(=O)Nc1cc(C)on1 (stereo not drawn)	PLC-gamma1 inh 12 | PLCg1 ctr inactive | PLCb3 confirm inactive
CCn1c(SCC(=O)Nc2ccc(Cl)cc2)nc2nc3c(cc2c1=O)CCCC3	none
Cc1c(C(=O)N/N=C/c2ccccc2Cl)[nH][nH]c1=O	none (no result: Arrestin-AP2 inh, NTR1 agonist)
O=C(CN1CCN(Cc2ccc(Cl)cc2)C1=O)NCCCN1CCN(c2ccc(F)cc2)CC1	none
COC(=O)c1cn(-c2ccccc2)c(C)c1C(=O)OC	PLCb3 inh 12 | PLCg1 ctr inactive | PLCb3 confirm inactive
Cn1cccc1C=NNC(=O)c1cc(-c2ccc(Cl)cc2)n[nH]1	none (no result: Arrestin-AP2 inh, NTR1 agonist)
COc1ccc(CCN(Cc2cccs2)S(=O)(=O)c2ccc(F)cc2)cc1OC	none (no result: Arrestin-AP2 inh, NTR1 agonist)
Cc1onc(-c2c(Cl)cccc2Cl)c1C(=O)ONC(=O)c1cc(C(F)(F)F)cc(C(F)(F)F)c1	PLC-gamma1 inh 10 | PLCg1 ctr inactive | PLCb3 confirm inactive
COCCNC[C@@]12CO[C@H](c3ccc(Cl)cc3)N1[C@@H](c1ccc(Cl)cc1)SC2	none (no result: Arrestin-AP2 inh, NTR1 agonist)
CCOC(=O)c1ccccc1NC(=O)c1cn(-c2ccc(C)c(C)c2)c(=O)c2ccccc12	PLC-gamma1 inh 9.9 | PLCg1 ctr inactive | PLCb3 confirm inactive
CCOc1cc(N2CCOCC2)c(OCC)cc1NC(=O)c1ccc(S(C)(=O)=O)cc1	none
COc1ccc(C(C)c2cc3c(cc2OCC(=O)O)OCO3)cc1 (stereo not drawn)	PLCb3 inh 21.1 (no result: Arrestin-AP2 inh, NTR1 agonist) | PLCg1 ctr inactive | PLCb3 confirm inactive
CSCC[C@H](NC(=O)CCn1nnc2ccccc2c1=O)C(=O)O	PLC-gamma1 inh 11, PLCb3 inh 12 | PLCg1 ctr inactive | PLCb3 confirm inactive
O=C(Nc1cccc(S(=O)(=O)Nc2ccc(Cl)cc2)c1)c1ccccn1	PLC-gamma1 inh 9.7 | PLCg1 ctr inactive | PLCb3 confirm inactive
O=C(O)CCCN1C(=O)C2C3CCC(O3)C2C1=O (stereo not drawn)	none
Clc1nc(Cl)nc(N(c2ccccc2)c2ccccc2)n1	PLC-gamma1 inh 9.6 | PLCg1 ctr inactive | PLCb3 confirm inactive
COC(=O)Nc1cc([N+](=O)[O-])ccc1OC	PLC-gamma1 inh 10.0 | PLCg1 ctr inactive | PLCb3 confirm inactive
Cc1ccc(S(=O)(=O)NC2c3cccc4cccc(c34)C2Sc2n[nH]c(N)n2)cc1 (stereo not drawn)	PLC-gamma1 inh 9.9 | PLCg1 ctr inactive | PLCb3 confirm inactive
CC(=O)c1ccc([C@H](O)[C@@H](C(=O)N(C)c2ccccc2)C2CC2)cc1	none (no result: Arrestin-AP2 inh, NTR1 agonist)
Cc1ccc2c(CN3CC(C)CC(C)C3)cc(=O)oc2c1C (stereo not drawn)	PLC-gamma1 inh 11 | PLCg1 ctr inactive | PLCb3 confirm inactive
COc1ccc(NC(=O)CN(C)C(=O)C2CC(=O)N(Cc3ccc(C)cc3)C2)cc1 (stereo not drawn)	PLC-gamma1 inh 12 | PLCg1 ctr inactive | PLCb3 confirm inactive
